The list is not random: actives were taken first. Their share in the collection is about 1.9%.
UCH37 inh – blocks the human deubiquitinase UCH37; inhibition, % (test concentration not listed); 0.33% of 330,000 active; AID 588478; purified proteasome/UCH37, Ub-AMC cleavage fluorescence;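 active means mean inhibition over replicate wells above about 20%, limit read from the data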;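 further: 0% = compound-free wells with enzyme and 100% = wells lacking proteasome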
Target sequence (Q9Y5K5 whole entry, looked up): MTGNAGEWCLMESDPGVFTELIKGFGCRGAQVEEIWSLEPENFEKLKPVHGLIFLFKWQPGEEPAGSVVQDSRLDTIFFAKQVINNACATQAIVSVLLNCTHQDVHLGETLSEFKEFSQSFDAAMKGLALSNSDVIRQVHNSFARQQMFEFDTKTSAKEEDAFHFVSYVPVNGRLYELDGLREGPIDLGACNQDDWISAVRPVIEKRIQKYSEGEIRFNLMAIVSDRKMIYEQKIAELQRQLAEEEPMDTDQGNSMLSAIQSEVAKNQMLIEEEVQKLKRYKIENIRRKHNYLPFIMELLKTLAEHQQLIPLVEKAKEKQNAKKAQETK
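Material: Human UCH37 enzyme supplied as purified proteasome complex | Schedule: 30 min compound-proteasome preincubation then 25 min substrate reaction, room temperature | Detection: AMC fluorescence from Ub-AMC cleavage, excitation 355 nm, emission 460 nm | Benchmarks: Wells without proteasome as full block, compound-free enzyme plus substrate as uninhibited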
MsrA act – bovine methionine sulfoxide reductase A activation; purified bovine MsrA, absorbance read-out; activation, % at 10.6 µM; 0.3% of 360,000 active; AID 602163; in the data active means activation above about 7.5%;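 further: 0% = vehicle and 100% = reference activator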
Glyco luc inh – blocks N-linked glycosylation in D54 reporter cells | 0.23% of 360,000 active | reporter increase, % at 12.5 µM | D54 ERlucT glycosylation luciferase reporter, 24 h; percent of 100 nM tunicamycin response;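 active means mean luciferase reporter signal, scaled so untreated is 0 and the glycosylation-blocking control 100, at or above a set limit in every replicate; inconclusive means mean reaches the limit but not every replicate does; inactive means mean below the limit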;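 further: luciferase carries N-glycosylation sites so blocking glycosylation raises the light; 0% = median of neutral control wells and 100% = median of 100 nM tunicamycin wells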
MsrA inhibitor – inhibitors of bovine MsrA; purified bovine MsrA, absorbance read-out; inhibition, % at 15.5 µM; 0.75% of 360,000 active; AID 651718;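 further: 0% = vehicle wells with enzyme and 100% = reference inhibitor wells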
Vif inh – inhibitors of HIV Vif; HEK293T cells, Vif self-association by quenched fluorescence, imaging, 24 h; inhibition, % at 7.49 µM; 0.35% of 340,000 active; AID 602346; in the data active means inhibition above about 50%, passing the limit was not always enough; inconclusive means no clear call, values can overlap the other calls; inactive means below about 31%
aDG glyco up – increases alpha dystroglycan glycosylation. Pro5-aDG cells, alpha-DG glycosylation AlphaScreen (IIH6); 0% Pro5, 100% B10-LARGE cell signal. activation, % at 10 µM. 0.22% of 360,000 active;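 active means activation of at least 8% versus controls, or a plate z-score of at least 8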;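 further: Pro5 are CHO cells carrying HIG-tagged alpha-DG that lacks glycosylation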
MsrA conf – bovine MsrA inhibition, confirmed. AID 651822. purified bovine MsrA, absorbance read-out. 41% of 2,300 active. inhibition, % at 15.5 µM. shares compounds with MsrA inhibitor;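 further: coupled to thioredoxin reductase with NADPH and selenocystamine and DMSO as substrate; 0% = vehicle only and 100% = full effect of reference inhibitor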
* marks the source's active call; other numbers are inactive results; i = inactive; u = inconclusive; x = not tested or not shown. Unless noted, no stated cut-off is given here; in the data, active means inhibition above about 4.5%; inactive means the rest.

SMILES	UCH37 inh	MsrA act	Glyco luc inh	MsrA inhibitor	Vif inh	aDG glyco up	MsrA conf
O=C(N=Nc1c(O)[nH]c2ccc(F)cc12)c1ccc(NS(=O)(=O)c2cccs2)cc1	6	-2	1	2	28	-1	x
N#Cc1ccc(C(=O)N/N=C/c2cn(CC(=O)O)c3ccccc23)c(F)c1	x	-6	2	6.8*	3	0	3
CCC(C(=O)O)n1cnc2scc(-c3ccc(C)c(C)c3)c2c1=O (configuration not stated)	5	0	-2	-1	0	0	x
Cc1ccc(S(=O)(=O)NCCN=Cc2ccc(N(C)C)cc2)cc1	9	-6	x	4.9*	x	0	4
CCCn1cnc2scc(-c3ccc(C)c(C)c3)c2c1=O	5	-4	-3	8.6*	-1	0	6.5*
O=C(Nc1ccccn1)c1cccs1	1	-9	2	1	x	0	x
Cc1oc2c(CN3CCOCC3)c(O)ccc2c(=O)c1-c1ccc(Cl)cc1	-314	-11	0	5.3*	7	0	1
Cc1ccc(S(=O)(=O)/N=C/c2ccc(N(C)C)cc2)cc1	x	-12	0	6.7*	13	0	2
CCC(=O)/C=C1/Sc2ccccc2N1CC	22*	-9	3	8.2*	-18	0	4
O=C1C(NS(=O)(=O)c2ccc(Br)cc2)=C(N2CCCCC2)C(=O)c2ccccc21	14	-4	5	2	-7	0	x
O=C(NNC(=S)Nc1cccc(C(F)(F)F)c1)c1ccncc1	x	-2	1	4.8*	8	0	1
CC1(C)CC(=O)CC(=NNC(=O)CCc2ccc(S(=O)(=O)N3CCOCC3)cc2)C1	3	x	x	x	x	x	x
O=C(CON=Cc1ccccc1OC(F)F)N1CCc2ccccc21	1	x	x	x	x	x	x
O=S(=O)(N/N=C\c1ccc(-c2ccccc2Cl)o1)c1ccccc1	x	-4	-3	4.9*	-3	0	3
Cc1[nH]c2ccccc2c1C=NNC(=O)CNC(=O)c1ccc2c(c1)OCO2	3	x	x	x	x	x	x
O=C1N=C(N2C=CC(=C3C=CNC=C3)C=C2)/C(=C/N=NC(=O)c2ccccc2)S1	24*	-5	2	11*	-1	0	11*
Cc1ccc(Nc2ccc(C(F)(F)F)cc2[N+](=O)[O-])cc1	3	-3	-4	10.0*	1	0	17*
O=C(Nc1ccc(F)cc1)/C(=C1/CCCCCN1)[N+](=O)[O-]	11	3	0	6.4*	-1	0	3
COc1ccc(C=NNc2nc(-c3ccc(C)cc3)c(C#N)c(=O)[nH]2)cc1	i	x	x	x	x	x	x
Cc1cc([N+](=O)[O-])nn1Cc1ccc(C(=O)NN=Cc2ccccc2)cc1	2	x	x	x	x	x	x
CC(=NNC(=O)c1ccncc1)c1cccc(NC(=O)c2ccc(C(C)(C)C)cc2)c1	5	x	x	x	x	x	x
CC(=O)Nc1ccc(N=C(C2=C(O)c3ccccc3C2=O)c2ccccc2)cc1	11	-7	15	4.7*	0	0	4
O=C(NCCC1=CCCCC1)c1coc(=O)c(Br)c1	6	-6	4	2	x	0	x
Cc1ccc(/C=C2\SC(N)=NC2=O)s1	5	-4	3	2	1	0	x
O=C1CCCC(O)=C1N=Nc1ccc(Cl)c(Cl)c1	4	-2	7	4	19	0	x
SMILES	UCH37 inh	MsrA act	Glyco luc inh	MsrA inhibitor	Vif inh	aDG glyco up	MsrA conf
O=C1c2ccccc2-c2cccnc21	1	-4	2	1	-12	0	x
Cc1ccsc1/C=C1\SC(N)=NC1=O	x	-8	0	5.0*	-1	0	4
Cc1cccc(NS(=O)(=O)c2cc(C(=O)N3CCc4ccccc4C3)ccc2Cl)c1C	1	-3	-5	-1	-2	0	x
CC(=O)Nc1ccc(C(=O)NN=Cc2ccncc2)cc1	6	x	x	x	x	x	x
COc1cc(/C=C/C2=NNC(=O)CC2)cc(OC)c1OC	-29	-5	5	8.2*	0	0	3
O=C(N=Nc1c(O)[nH]c2ccccc12)c1ccccc1NS(=O)(=O)c1cccs1	7	-11	-1	4.8*	2	0	4
COc1cc(/C=C/c2cc(C(F)(F)F)[nH]c(=O)n2)cc(OC)c1OC	x	-13	-5	5.6*	22	0	3
Fc1c(F)c(F)c(C=NNC(=S)Nc2cccnc2)c(F)c1F	1	x	x	x	x	x	x
S=c1[nH]nc(-c2ccco2)n1N=Cc1ccccn1	2	x	x	x	x	x	x
CCOC(=O)Cn1cc(/C=N/NC(=O)c2ccc(C#N)cc2F)c2ccccc21	x	-4	-3	6.2*	8	0	4
O=C(NCCC1=CCCCC1)c1ccc(=O)oc1	14	-18	-1	6.9*	-1	0	7.1*
C=CCn1c(=C(C#N)C(=O)NCC2CCCO2)sc(=Cc2ccccn2)c1=O (configuration not stated)	-4	x	x	x	x	x	x
COc1ccccc1-c1nc2sc(=Cc3cccs3)c(=O)n2n1	3	x	x	x	x	x	x
CCC(C(=O)OC)n1cnc2scc(-c3ccc(C)c(C)c3)c2c1=O (configuration not stated)	-2	-2	2	7.5*	-8	0	5.3*
COc1ccc(-c2cc(C(F)(F)F)nc(SCC(=O)N(C)Cc3cn(C)nc3C)n2)cc1OC	x	-8	1	6.0*	-9	0	4
CS/C(Nc1cc(Cl)ccc1Cl)=C(/C#N)C(=O)c1ccco1	6	-5	-5	5.0*	-2	0	3
CCC(C)(C)NC(=O)c1ccc(Sc2nncn2C)c([N+](=O)[O-])c1	2	1	-1	1	-11	0	x
O=C(NCCN1CCCCC1)c1ccc(=O)oc1	-35	-4	2	5.1*	-3	0	3
Cc1ccc(S(=O)(=O)N=Cc2ccc(N(C)C)cc2)cc1	4	x	x	x	x	x	x
CCC(=O)/C=C1/Sc2ccc(OC)cc2N1CC	15	-3	-1	4.7*	-1	0	3
Cc1cccc(C=c2sc(=CC(=O)C(C)(C)C)[nH]c2=O)c1	1	x	x	x	x	x	x
COc1ccc(C(=O)NN=Cc2ccc3cccc(OCc4ccccc4)c3n2)cc1	-231	x	x	x	x	x	x
Cc1cccc(N=c2oc3cc(O)ccc3cc2C(N)=O)c1	-460	0	-6	8.0*	-6	0	10*
C/C(=N\Nc1ccc(C(F)(F)F)cc1[N+](=O)[O-])C1CC1	x	-3	-2	9.2*	-3	0	8.8*
Cn1cnnc1Sc1ccc(/C=C/C(=O)c2ccc(O)cc2)cc1[N+](=O)[O-]	11	-12	u	5.7*	0	0	3
COc1ccc(C(C)=N/N=C2/NC(=O)CC(C(=O)O)S2)cc1 (configuration not stated)	8	x	x	x	x	x	x
CC(=O)OC(=C(OC(C)=O)c1ccccc1)c1ccccc1	0	-2	-2	5.8*	6	0	6.0*
Cc1nnc(C)n1/N=C/c1ccc(-c2ccccc2Cl)o1	x	-3	5	5.2*	14	0	4.9*
NC(CC(=O)Nc1ccc(F)cc1)=NO	-28	x	x	x	x	x	x

Source: PubChem BioAssay (several laboratories)
